SIAE inh – human SIAE inhibitors, primary screen, biochemical, fluorescence polarization, FP-Rh probe, 1536-well HTS; Sialate O-acetylesterase (Homo sapiens), Q9HAT2; SIAE FP-Rh probe binding; inhibition, % at 9.66 µM; 370,000 compounds, 0.69% hits; AID 1053197, 2014;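 active = inhibition above a cutoff: mean of compounds within the control limits plus 3 SD of those, cut at about 17% in these data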
Target sequence (Q9HAT2 whole entry, looked up): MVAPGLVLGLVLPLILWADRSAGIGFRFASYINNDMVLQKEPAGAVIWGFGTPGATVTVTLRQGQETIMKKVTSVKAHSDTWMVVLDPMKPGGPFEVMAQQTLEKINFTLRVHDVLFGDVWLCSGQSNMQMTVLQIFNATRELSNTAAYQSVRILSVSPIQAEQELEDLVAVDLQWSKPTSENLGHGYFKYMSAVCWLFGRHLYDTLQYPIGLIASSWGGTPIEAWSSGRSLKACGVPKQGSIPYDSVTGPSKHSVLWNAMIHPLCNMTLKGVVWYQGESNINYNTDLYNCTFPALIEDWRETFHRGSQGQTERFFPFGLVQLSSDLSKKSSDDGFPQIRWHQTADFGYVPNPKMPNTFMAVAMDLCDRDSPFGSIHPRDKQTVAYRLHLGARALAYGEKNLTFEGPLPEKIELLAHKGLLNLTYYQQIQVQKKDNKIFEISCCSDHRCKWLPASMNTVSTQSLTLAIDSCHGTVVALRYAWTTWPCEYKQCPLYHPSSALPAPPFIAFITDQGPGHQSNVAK
PRMT1 inh – PRMT1 methyltransferase inhibitors, primary screen, biochemical, fluorescence polarization | Protein arginine N-methyltransferase 1 (Homo sapiens), Q99873 | recombinant PRMT1, activity-based probe fluorescence polarization | inhibition, % at 2.79 µM | 370,000 compounds, 1.3% hits | AID 652257, 2013;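 active = inhibition above about 21% made by adding two undisclosed values, limit read from the data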
HTRA1 inhibitor – HTRA1 serine protease inhibitors, primary screen, biochemical, fluorescence polarization, HTS; Q92743; recombinant HTRA1, FP-rhodamine activity-based probe; inhibition, % at 5.96 µM; 340,000 compounds, 0.5% hits; in the data active = inhibition above about 36%
ABHD4 inh – ABHD4 inhibitors, primary screen, biochemical, fluorescence polarization, mouse | (Lyso)-N-acylphosphatidylethanolamine lipase (Mus musculus), Q8VD66 | purified mABHD4, FP-Rh probe fluorescence polarization | inhibition, % at 8.92 µM | 370,000 compounds, 0.54% hits;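 active = inhibition exceeding the mean over every tested compound plus 3 SD, cut at about 30% in these data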
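System: mouse ABHD4 enzyme, wild type / Medium: HEPES pH 7.0, NaCl, Pluronic buffer / Reagent: FP-Rh activity-based fluorescent probe / Control set: S159A mutant high control, sample median low control / Detection: fluorescence polarization with parallel and perpendicular emission, 525/598 nm / Schedule: 45 min + 60 min at 25 °C / Compound dosing: 8.92 µM, single dose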
TCR-CD3 inh – inhibitors of human TCR-CD3 interaction, primary screen, biochemical, fluorescence, TAMRA-labeled TCR probe; inhibition, % at 9.4 µM; 360,000 compounds, 0.37% hits; AID 651800, 2012; T-cell receptor (TCR); in the data active = inhibition above about 19%;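 also: recombinant mutant TCR 2C K166C tagged with TAMRA read by polarization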
SIAE confirm – human SIAE inhibitors, retest, confirmation, biochemical, fluorescence polarization, FP-Rh probe, triplicate | shares compounds with SIAE inh | SIAE FP-Rh activity-based probe | inhibition, % at 9.66 µM | 2,300 compounds, 13% hits | AID 1117263, 2014;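 active = mean inhibition of the replicates above the hit cutoff set in the primary screen, cut at about 17% in these data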;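 also: inhibitors lower polarization as more probe stays unbound to SIAE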
Each line names hits and unclear results; the compound was inactive in the other large screens (follow-up assays come after a bar, where shown). Compounds with a hit are over-represented: about 2.7% of the library has one in this group of screens.

O=C(O)/C=C\C(=O)Nc1ccccc1C#Cc1ccccc1	none
O=C(/C=C/c1ccc(-c2ccccc2[N+](=O)[O-])o1)c1ccc(Br)cc1	none
CCOc1cccc(/C=N/N2CCN(c3ccc(Cl)cc3)CC2)c1O	SIAE inh 21 | SIAE confirm inactive
CC(C)(C)S(=O)(=O)N1Cc2cc(CO)ccc2[C@@H]1CCO	none (no result: HTRA1 inhibitor)
CC(=O)Nc1ccc2[nH]c3ccccc3c2c1	none
COc1ccc(-n2nc3ccc(N)cc3n2)cc1Cl	SIAE inh 72 | SIAE confirm inactive
CCOC(=O)/C(C#N)=C\c1ccc2c(c1)OCO2	none
Clc1ccc(/C=N/Nc2ncnc3ccccc23)cc1Cl	SIAE inh 27 | SIAE confirm inactive
c1cc2c3c(cccc3c1)NC(c1ccc3c(c1)OCO3)N2	SIAE inh 28 | SIAE confirm inactive
COc1ccc(-c2csc(N3CCN(c4cc(C)nc5ccccc45)CC3)n2)cc1OC	SIAE inh 20 | SIAE confirm inactive
O=C(Nc1nc2c(Br)cccc2s1)c1ccc2c(c1)OCCO2	SIAE inh 22 (no result: HTRA1 inhibitor, TCR-CD3 inh) | SIAE confirm inactive
Cc1cc(=O)[nH]c(SCC(=O)N2C(C)CCCC2C)n1 (stereo not given)	none
CN(C1(C)CCS(=O)(=O)C1)S(=O)(=O)c1ccc2ccccc2c1 (stereo not given)	none
O=C(Cc1c[nH]c2ccccc12)Nc1ccc(Nc2cccnc2)c(-c2ccc(Oc3ccccc3)cc2)c1	SIAE inh 18 (no result: HTRA1 inhibitor) | SIAE confirm inactive
OCC(CO)c1cnnc2ccccc12	none
COc1cccc(-c2nc(NC3CCCC3)c3ccccc3n2)c1O	SIAE inh 29 | SIAE confirm inactive
C/C(=N\NS(=O)(=O)c1ccccc1)c1ccc2c(c1)OCCO2	none
O=C(COC(=O)c1ccccc1O)Nc1ccc(N2CCOCC2)cc1	SIAE inh 17 | SIAE confirm inactive
CCN(CC)C(=O)CSc1nnc(-c2ccc(C(C)(C)C)cc2)n1Cc1ccco1	none (no result: HTRA1 inhibitor, TCR-CD3 inh)
c1ccc(OCCNc2nc(NCC3CC3)nc3cc(-c4ccccc4)sc23)cc1	SIAE inh 22 (no result: HTRA1 inhibitor) | SIAE confirm 21
CC(C)C[C@H]1COc2cccc(F)c2S(=O)(=O)N1	none (no result: HTRA1 inhibitor)
CCC(=O)Nc1ccc(Cl)cc1C(=O)c1ccc[nH]1	none (no result: HTRA1 inhibitor, TCR-CD3 inh)
CCn1c(SCC(=O)Nc2ccc(OC)c(OC)c2)nc2c(c1=O)SCC2	SIAE inh 19 | SIAE confirm inactive
Brc1ccc2nc(-c3ccccc3)c(Cc3ccsc3)n2c1	none (no result: HTRA1 inhibitor)
CCOC(=O)C1CCCN(C(=O)c2ccc(OC)c([N+](=O)[O-])c2)C1 (stereo not given)	SIAE inh 29.7 | SIAE confirm inactive
COc1cc(NC(=O)CSc2nc3ncnc(N)c3[nH]2)c(C(=O)O)cc1OC	SIAE inh 18 | SIAE confirm inactive
COc1ccc(C(=O)CSc2nnc(CNC(=O)c3ccccc3F)n2C)cc1OC	none
COc1ccc(C(=O)/C(C#N)=N/Nc2cccc([N+](=O)[O-])c2)cc1	none
COc1cc(OC)c(OC)cc1CNC(=O)CCN1C(=O)c2cccc([N+](=O)[O-])c2C1=O	SIAE inh 19 | SIAE confirm inactive
O=C(O)CCCn1c(O)c(C=C2N=c3ccccc3=N2)sc1=S	none
C[C@]12CCC(=O)C=C1C=C[C@@H]1[C@@H]2CC[C@@]2(C)[C@H]1CC[C@@]21CCC(=O)O1	SIAE inh 19 | SIAE confirm inactive
Nc1[nH]c(C(=O)c2ccccc2)c(-c2ccncc2)c1C(=O)NCc1ccc(Cl)cc1	none (no result: HTRA1 inhibitor)
CC(=O)Nc1ccc(C(=O)CN2C(=O)NC3(CCOc4ccccc43)C2=O)c(F)c1 (stereo not given)	SIAE inh 19 | SIAE confirm inactive
O=C(CSc1nnc(-c2cccnc2)n1-c1ccc(Cl)cc1)c1ccc2ccccc2c1	none (no result: HTRA1 inhibitor, TCR-CD3 inh)
CCc1ccccc1N1C(=O)CC(Sc2nccc(C)n2)C1=O (stereo not given)	none
COc1ccc(OCC(=O)Nc2cc(S(=O)(=O)N3CCCCC3)ccc2OC)cc1	none
N#CC(C#N)=Cc1cc2ccccc2nc1N1CCOCC1	none
CC(=O)Nc1ccc(S(=O)(=O)NN=c2sc3ccccc3n2C)cc1N	none
Cc1ccc(C2C3=C(CCCC3=O)Nc3[nH]c(=S)[nH]c(=O)c32)cc1 (stereo not given)	none
Oc1ccc(Nc2nc(-c3ccccc3O)nc3ccccc23)cc1	SIAE inh 26 | SIAE confirm inactive
CCOc1cc(N2CCOCC2)c(OCC)cc1NC(=O)c1ccc(OC)cc1	none
O=C1CC(c2ccc(F)cc2)C(n2cncn2)C(O)=C1C1NCCc2ccccc21 (stereo not given)	SIAE inh 26 | SIAE confirm inactive
CCOc1cc(N2CCOCC2)c(OCC)cc1NC(=O)CN1C(=O)NC(C)(c2ccc(OC)cc2)C1=O (stereo not given)	SIAE inh 18 | SIAE confirm inactive
CC[C@]1(C(=O)OC)[C@H]2C(=O)N(C)C(=O)[C@H]2[C@H]2CN(C)C(=NC3CCCCC3)N21	none
Cc1ccc(NC(=O)CSc2nccn(-c3ccc4c(c3)OCCO4)c2=O)cc1	none
Cc1ccc(S(=O)(=O)N2CCCC2C(=O)N2CCc3ccccc3C2)cc1 (stereo not given)	none (no result: HTRA1 inhibitor, TCR-CD3 inh)
Cc1cc(O)cc(=O)n1-c1ccc(Cl)c(C(F)(F)F)c1	none (no result: HTRA1 inhibitor)
NNC(=O)CC1=NNC(=O)C1	SIAE inh 19 | SIAE confirm inactive
COc1ccc(OCC(=O)Nc2cc(S(=O)(=O)N3CCCC3)ccc2OCC(F)(F)F)cc1	SIAE inh 39.9 | SIAE confirm inactive
COC(=O)c1ccc(/C=N/n2c(C)nc3ccccc3c2=O)cc1	none
O=[N+]([O-])c1ccc(O)c(/C=N/Nc2nc3ccccc3[nH]2)c1	SIAE inh 19 | SIAE confirm inactive
COCCN(CC(=O)Nc1cccc(C)c1C)C(=O)c1oc2c(Cl)cccc2c1C	SIAE inh 28 | SIAE confirm inactive
CSCc1ccc(C(=O)NC2CC(C)(C)Cc3c2cnn3-c2ccc(F)cc2)o1 (stereo not given)	none
